Data from ChEMBL document CHEMBL1955823, “Imidazo[1,2-a]pyrazines as novel PI3K inhibitors” (Bioorg Med Chem Lett, 2012).

Columns and labels:
[1] = target: Insulin receptor (Homo sapiens) (UniProt P06213); assay: Inhibition of INS-R at 5 to 10 uM
[2] = target: T1, PI3-kinase p110-alpha/p85-alpha (Homo sapiens, UniProt P42336); assay: Inhibition of PI3K p110alpha/p85alpha; assay type: protein-complex assay
Summary of the method: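 Biochemical kinase assay following the kit manufacturer's protocol with a modified kinase buffer (50 mM HEPES pH 7.5, 3 mM MgCl2, 100 mM NaCl, 1 mM EGTA, 0.04% CHAPS, 2 mM TCEP, 0.01 mg/ml BGG); 10 nM enzyme; ATP 50 µM; values are averages of two independent experiments, each in duplicate.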

[3] = target: Serine/threonine-protein kinase pim-2 (Homo sapiens) (UniProt Q9P1W9); assay: Inhibition of PIM2 at 5 to 10 uM
[4] = target: T1, PI3-kinase p110-alpha/p85-alpha; assay: Inhibition of PI3K p110alpha/p85alpha-mediated AKT1 phosphorylation at Ser473 in human U2OS cells; assay type: cell-based
Summary of the method: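 Endogenous phospho-Akt1 (Ser473) measured in U2OS osteosarcoma cells kept in 0.1% FBS and then serum-stimulated; read-out by cell-based ELISA with femto chemiluminescent substrate.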

[5] = target: Serine/threonine-protein kinase PAK 1 (Homo sapiens) (UniProt Q13153); assay: Inhibition of PAK1 at 5 to 10 uM
[6] = target: Phosphatidylinositol 4,5-bisphosphate 3-kinase catalytic subunit gamma isoform (Homo sapiens, UniProt P48736); assay: Inhibition of human PI3K p110gamma; conditions: read-out: Ki(app)
[7] = target: Fibroblast growth factor receptor 1 (Homo sapiens) (UniProt P11362); assay: Inhibition of FGF-R1 at 5 to 10 uM
[8] = target: Epidermal growth factor receptor (Homo sapiens) (UniProt P00533); assay: Inhibition of EGF-R at 5 to 10 uM
[9] = target: Serine/threonine-protein kinase pim-1 (Homo sapiens) (UniProt P11309); assay: Inhibition of PIM1 at 5 to 10 uM
[10] = target: Receptor-type tyrosine-protein kinase FLT3 (Homo sapiens) (UniProt P36888); assay: Inhibition of FLT3 at 5 to 10 uM
[11] = target: Mast/stem cell growth factor receptor Kit (Homo sapiens) (UniProt P10721); assay: Inhibition of KIT at 5 to 10 uM
[12] = target: Insulin-like growth factor 1 receptor (Homo sapiens) (UniProt P08069); assay: Inhibition of IGF1-R at 5 to 10 uM
[13] = target: RAC-alpha serine/threonine-protein kinase (Homo sapiens) (UniProt P31749); assay: Inhibition of AKT1 at 5 to 10 uM
[14] = target: Tyrosine-protein kinase JAK2 (Homo sapiens) (UniProt O60674); assay: Inhibition of JAK2 at 5 to 10 uM
[15] = target: T1, PI3-kinase p110-alpha/p85-alpha; assay: Inhibition of human PI3K p110alpha/p85alpha; assay type: protein-complex assay; conditions: read-out: Ki(app)
[16] = system: Serine/threonine-protein kinase B-raf (Homo sapiens), P15056 [V600E]; assay: Inhibition of BRAF V600E mutant at 5 to 10 uM
[17] = Inhibition of PDGFR at 5 to 10 uM
[18] = target: Mitogen-activated protein kinase 8 (Homo sapiens) (UniProt P45983); assay: Inhibition of JNK1 at 5 to 10 uM
[19] = target: Casein kinase I isoform alpha (Homo sapiens) (UniProt P48729); assay: Inhibition of CK1alpha1 at 5 to 10 uM
[20] = target: Hepatocyte growth factor receptor (Homo sapiens) (UniProt P08581); assay: Inhibition of MET at 5 to 10 uM
[21] = target: T2, CYP1A2 (Homo sapiens, UniProt P05177); assay: Inhibition of CYP1A2 at 10 uM; assay type: ADME
T2 sequence (P05177 whole entry): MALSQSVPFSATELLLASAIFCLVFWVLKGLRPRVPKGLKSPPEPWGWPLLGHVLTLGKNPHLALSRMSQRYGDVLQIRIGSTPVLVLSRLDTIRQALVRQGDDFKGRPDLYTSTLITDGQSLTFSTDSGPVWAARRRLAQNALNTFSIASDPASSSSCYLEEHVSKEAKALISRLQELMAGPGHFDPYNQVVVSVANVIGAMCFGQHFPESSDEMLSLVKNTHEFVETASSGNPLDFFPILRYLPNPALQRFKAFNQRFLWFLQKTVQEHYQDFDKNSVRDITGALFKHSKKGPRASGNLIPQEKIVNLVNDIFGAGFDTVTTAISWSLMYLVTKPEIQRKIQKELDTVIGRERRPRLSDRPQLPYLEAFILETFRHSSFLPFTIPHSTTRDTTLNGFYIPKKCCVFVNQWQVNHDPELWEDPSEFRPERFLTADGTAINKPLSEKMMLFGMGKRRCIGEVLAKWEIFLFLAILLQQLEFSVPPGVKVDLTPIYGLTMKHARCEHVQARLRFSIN
Summary of the method: (§1)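 CYP isoform panel (1A2, 2C9, 2C19, 2D6, 3A4); percent inhibition recorded at 10 µM test compound; run in duplicate by an outside contractor.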

[22] = Metabolic stability in human liver microsomes assessed as compound remaining at 1 uM after 30 mins
[23] = Metabolic stability in mouse liver microsomes assessed as compound remaining at 1 uM after 30 mins
[24] = target: CYP3A4 (Homo sapiens, UniProt P08684); assay: Inhibition of CYP3A4 at 10 uM; assay type: ADME; summary of the method: as §1
[25] = target: CYP2D6 (Homo sapiens, UniProt P10635); assay: Inhibition of CYP2D6 at 10 uM; assay type: ADME; summary of the method: as §1
[26] = target: CYP2C9 (Homo sapiens, UniProt P11712); assay: Inhibition of CYP2C9 at 10 uM; assay type: ADME; summary of the method: as §1
[27] = target: CYP2C19 (Homo sapiens, UniProt P33261); assay: Inhibition of CYP2C19 at 10 uM; assay type: ADME; summary of the method: as §1

Receptor-type tyrosine-protein kinase FLT3 (Homo sapiens), sequence (P36888 whole entry): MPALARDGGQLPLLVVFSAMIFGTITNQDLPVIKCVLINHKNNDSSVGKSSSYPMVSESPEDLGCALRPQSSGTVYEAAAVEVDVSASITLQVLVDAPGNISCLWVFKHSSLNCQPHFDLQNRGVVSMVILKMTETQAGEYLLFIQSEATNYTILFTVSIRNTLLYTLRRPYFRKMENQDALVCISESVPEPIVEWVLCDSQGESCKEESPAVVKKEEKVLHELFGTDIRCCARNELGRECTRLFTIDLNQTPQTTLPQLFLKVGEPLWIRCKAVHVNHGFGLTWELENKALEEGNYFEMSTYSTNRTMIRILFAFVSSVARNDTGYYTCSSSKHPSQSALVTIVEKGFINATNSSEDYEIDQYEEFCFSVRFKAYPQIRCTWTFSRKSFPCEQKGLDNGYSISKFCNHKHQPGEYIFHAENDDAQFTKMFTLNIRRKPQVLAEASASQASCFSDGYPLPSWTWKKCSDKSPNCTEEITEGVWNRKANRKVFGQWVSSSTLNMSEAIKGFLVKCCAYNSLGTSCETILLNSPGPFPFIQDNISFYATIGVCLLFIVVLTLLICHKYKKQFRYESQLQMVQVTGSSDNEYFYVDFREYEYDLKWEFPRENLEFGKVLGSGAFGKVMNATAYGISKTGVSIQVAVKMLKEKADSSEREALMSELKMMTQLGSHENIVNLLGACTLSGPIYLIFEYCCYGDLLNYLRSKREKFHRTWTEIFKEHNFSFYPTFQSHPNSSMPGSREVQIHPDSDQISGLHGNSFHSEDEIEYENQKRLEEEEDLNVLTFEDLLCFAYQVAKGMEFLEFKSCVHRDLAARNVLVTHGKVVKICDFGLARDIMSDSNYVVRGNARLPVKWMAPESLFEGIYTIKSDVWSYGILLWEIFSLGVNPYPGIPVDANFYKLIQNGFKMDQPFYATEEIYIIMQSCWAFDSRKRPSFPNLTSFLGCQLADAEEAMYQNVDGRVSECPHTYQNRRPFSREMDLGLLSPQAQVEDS
Epidermal growth factor receptor (Homo sapiens), sequence (P00533 whole entry): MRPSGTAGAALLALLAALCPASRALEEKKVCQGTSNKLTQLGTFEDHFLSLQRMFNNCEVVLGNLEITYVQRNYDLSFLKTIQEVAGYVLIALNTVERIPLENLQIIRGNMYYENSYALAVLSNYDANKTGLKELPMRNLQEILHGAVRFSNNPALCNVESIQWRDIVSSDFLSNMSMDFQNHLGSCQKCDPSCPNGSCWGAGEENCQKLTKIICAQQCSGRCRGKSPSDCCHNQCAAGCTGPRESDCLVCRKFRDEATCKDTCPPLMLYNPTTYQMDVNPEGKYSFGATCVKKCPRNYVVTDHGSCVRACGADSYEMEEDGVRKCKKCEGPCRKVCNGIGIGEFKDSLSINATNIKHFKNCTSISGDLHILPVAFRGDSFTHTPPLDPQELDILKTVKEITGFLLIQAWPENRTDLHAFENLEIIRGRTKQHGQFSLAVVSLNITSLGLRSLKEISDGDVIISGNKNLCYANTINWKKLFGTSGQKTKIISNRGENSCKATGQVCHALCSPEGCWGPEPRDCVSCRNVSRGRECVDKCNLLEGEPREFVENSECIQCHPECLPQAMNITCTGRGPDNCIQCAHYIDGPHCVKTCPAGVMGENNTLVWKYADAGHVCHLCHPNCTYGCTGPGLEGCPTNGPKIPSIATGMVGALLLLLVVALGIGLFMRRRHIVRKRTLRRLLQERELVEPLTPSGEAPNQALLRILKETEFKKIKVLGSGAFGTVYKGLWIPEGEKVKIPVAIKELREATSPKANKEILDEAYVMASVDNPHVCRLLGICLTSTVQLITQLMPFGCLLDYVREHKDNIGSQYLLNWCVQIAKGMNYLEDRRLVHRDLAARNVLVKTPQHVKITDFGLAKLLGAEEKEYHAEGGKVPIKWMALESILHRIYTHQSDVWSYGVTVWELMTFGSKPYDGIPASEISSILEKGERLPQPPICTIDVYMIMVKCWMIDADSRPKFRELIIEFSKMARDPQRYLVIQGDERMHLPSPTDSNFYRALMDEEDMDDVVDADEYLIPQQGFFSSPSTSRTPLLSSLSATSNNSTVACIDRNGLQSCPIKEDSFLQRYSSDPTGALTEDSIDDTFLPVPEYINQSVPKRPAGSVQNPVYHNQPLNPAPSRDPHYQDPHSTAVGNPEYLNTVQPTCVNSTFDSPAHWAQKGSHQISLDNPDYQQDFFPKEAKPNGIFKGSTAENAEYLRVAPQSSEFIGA
Serine/threonine-protein kinase PAK 1 (Homo sapiens), sequence (Q13153 whole entry, canonical isoform): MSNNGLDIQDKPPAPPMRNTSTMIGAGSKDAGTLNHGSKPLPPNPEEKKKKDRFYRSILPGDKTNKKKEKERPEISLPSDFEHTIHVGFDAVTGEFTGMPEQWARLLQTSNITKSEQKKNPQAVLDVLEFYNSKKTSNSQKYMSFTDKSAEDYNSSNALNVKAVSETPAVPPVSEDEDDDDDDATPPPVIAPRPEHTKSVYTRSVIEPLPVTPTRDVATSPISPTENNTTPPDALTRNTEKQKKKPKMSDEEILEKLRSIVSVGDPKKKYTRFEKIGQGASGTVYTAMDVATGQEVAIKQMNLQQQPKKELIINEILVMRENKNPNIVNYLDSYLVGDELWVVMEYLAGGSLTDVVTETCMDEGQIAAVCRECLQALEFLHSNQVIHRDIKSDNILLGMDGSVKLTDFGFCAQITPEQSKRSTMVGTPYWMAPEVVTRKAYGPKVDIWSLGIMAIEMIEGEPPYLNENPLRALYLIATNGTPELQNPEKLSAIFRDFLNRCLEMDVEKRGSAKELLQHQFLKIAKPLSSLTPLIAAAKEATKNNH
Insulin-like growth factor 1 receptor (Homo sapiens), sequence (P08069 31-736 limits assumed): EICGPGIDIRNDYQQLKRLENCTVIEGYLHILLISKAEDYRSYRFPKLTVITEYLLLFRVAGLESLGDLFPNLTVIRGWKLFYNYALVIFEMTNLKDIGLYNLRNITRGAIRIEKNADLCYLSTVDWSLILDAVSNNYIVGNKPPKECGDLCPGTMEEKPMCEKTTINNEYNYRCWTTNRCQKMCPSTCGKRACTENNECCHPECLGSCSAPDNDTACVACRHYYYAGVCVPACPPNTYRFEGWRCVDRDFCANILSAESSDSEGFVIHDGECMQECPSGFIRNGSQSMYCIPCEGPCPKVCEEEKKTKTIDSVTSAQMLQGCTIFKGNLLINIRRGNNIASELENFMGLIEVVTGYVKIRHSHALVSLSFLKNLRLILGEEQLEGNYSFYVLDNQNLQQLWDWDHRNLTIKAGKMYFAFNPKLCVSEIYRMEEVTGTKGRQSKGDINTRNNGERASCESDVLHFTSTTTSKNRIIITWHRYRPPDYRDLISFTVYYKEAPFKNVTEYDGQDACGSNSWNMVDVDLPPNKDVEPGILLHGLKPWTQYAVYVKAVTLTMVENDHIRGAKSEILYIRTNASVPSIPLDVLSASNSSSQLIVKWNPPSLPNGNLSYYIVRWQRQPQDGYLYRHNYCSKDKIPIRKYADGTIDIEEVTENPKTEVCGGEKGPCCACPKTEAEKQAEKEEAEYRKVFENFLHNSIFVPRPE
Insulin-like growth factor 1 receptor (Homo sapiens), sequence (P08069 741-1367 limits assumed): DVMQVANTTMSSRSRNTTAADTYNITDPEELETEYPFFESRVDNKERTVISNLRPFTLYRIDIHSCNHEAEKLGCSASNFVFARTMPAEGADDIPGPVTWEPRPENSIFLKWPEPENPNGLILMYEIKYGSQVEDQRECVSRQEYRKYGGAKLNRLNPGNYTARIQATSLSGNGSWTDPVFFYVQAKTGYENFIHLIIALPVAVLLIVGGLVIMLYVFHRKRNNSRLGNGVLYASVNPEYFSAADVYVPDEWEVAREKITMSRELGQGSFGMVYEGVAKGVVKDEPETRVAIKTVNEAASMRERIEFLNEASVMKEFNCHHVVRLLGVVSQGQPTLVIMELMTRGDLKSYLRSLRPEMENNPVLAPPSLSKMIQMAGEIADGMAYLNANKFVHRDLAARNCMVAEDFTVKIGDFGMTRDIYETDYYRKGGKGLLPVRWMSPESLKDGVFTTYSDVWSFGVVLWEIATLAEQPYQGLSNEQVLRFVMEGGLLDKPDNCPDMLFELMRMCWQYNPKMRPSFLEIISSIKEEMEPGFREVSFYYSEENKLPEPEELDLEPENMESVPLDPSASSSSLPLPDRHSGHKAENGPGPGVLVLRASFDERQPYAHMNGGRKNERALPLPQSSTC
Mitogen-activated protein kinase 8 (Homo sapiens), sequence (P45983 whole entry, canonical isoform): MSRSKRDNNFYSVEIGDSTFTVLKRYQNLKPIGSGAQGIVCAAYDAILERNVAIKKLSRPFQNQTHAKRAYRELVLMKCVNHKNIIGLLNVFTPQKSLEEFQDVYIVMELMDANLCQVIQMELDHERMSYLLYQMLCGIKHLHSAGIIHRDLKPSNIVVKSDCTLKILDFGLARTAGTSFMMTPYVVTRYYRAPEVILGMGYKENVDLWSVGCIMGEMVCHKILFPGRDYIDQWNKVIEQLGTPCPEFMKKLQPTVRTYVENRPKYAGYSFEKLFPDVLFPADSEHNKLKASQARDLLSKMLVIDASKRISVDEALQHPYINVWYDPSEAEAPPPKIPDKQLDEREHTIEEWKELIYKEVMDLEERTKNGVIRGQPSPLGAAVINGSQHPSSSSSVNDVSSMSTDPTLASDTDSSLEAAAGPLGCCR
RAC-alpha serine/threonine-protein kinase (Homo sapiens), sequence (P31749 whole entry): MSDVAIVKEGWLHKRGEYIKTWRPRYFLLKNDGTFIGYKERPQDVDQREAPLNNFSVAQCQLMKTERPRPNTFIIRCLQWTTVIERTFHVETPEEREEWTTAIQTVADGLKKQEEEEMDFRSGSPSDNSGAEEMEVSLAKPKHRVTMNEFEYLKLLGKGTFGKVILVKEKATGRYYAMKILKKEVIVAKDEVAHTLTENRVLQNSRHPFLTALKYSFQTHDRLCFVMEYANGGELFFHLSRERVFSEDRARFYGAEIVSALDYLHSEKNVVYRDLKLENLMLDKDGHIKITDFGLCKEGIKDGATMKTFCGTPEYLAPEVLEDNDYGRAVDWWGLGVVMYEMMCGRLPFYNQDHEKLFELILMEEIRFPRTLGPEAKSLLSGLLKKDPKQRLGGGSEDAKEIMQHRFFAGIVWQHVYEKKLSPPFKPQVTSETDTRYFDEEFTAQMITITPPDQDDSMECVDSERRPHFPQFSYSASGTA

| SMILES | inhibition [1] | IC50 [2] | inhibition [3] | EC50 [4] | inhibition [5] | Ki [6] | inhibition [7] | inhibition [8] | inhibition [9] | inhibition [10] | inhibition [11] | inhibition [12] | inhibition [13] | inhibition [14] | Ki [15] | inhibition [16] | inhibition [17] | inhibition [18] | inhibition [19] | inhibition [20] | also measured |
| --- | --- | --- | --- | --- | --- | --- | --- | --- | --- | --- | --- | --- | --- | --- | --- | --- | --- | --- | --- | --- | --- |
| CS(=O)(=O)N1CCN(Cc2cn3c(C#N)c(-c4cccc5[nH]ncc45)nc(N4CCOCC4)c3n2)CC1 | 50% | 194 nM | < 50% | 203 nM | < 50% | > 500 nM | < 50% | < 50% | < 50% | < 50% | < 50% | < 50% | 50% | < 50% | 410 nM | < 50% | < 50% | < 50% | < 50% | < 50% | – |
| O=C(NCCN1CCOCC1)c1cn2cc(-c3cccc4[nH]ncc34)nc(N3CCOCC3)c2n1 | 50% | – | < 50% | 452 nM | < 50% | > 500 nM | < 50% | < 50% | < 50% | < 50% | < 50% | < 50% | 50% | < 50% | 65 nM | < 50% | < 50% | < 50% | < 50% | < 50% | – |
| CS(=O)(=O)N1CCN(Cc2cn3c(Cl)c(-c4cccc5[nH]ncc45)nc(N4CCOCC4)c3n2)CC1 | 50% | 145 nM | < 50% | 495 nM | < 50% | > 500 nM | < 50% | < 50% | < 50% | < 50% | < 50% | < 50% | 50% | < 50% | 210 nM | < 50% | < 50% | < 50% | < 50% | < 50% | inhibition at 10 µM [21]: < 25%; remaining at 0.5 h, 1 µM [22]: 35%; remaining at 0.5 h, 1 µM [23]: 28%; inhibition at 10 µM [24]: < 25%; inhibition at 10 µM [25]: < 25%; inhibition at 10 µM [26]: < 25%; inhibition at 10 µM [27]: < 25% |
| COCCCNC(=O)c1cn2cc(-c3cccc4[nH]ncc34)nc(N3CCOCC3)c2n1 | 50% | 31 nM | < 50% | 114 nM | < 50% | > 500 nM | < 50% | < 50% | < 50% | < 50% | < 50% | < 50% | 50% | < 50% | 60 nM | < 50% | < 50% | < 50% | < 50% | < 50% | – |
| CN(C)CCCNC(=O)c1cn2cc(-c3cccc4[nH]ncc34)nc(N3CCOCC3)c2n1 | 50% | 35 nM | < 50% | 429 nM | < 50% | > 500 nM | < 50% | < 50% | < 50% | < 50% | < 50% | < 50% | 50% | < 50% | 44 nM | < 50% | < 50% | < 50% | < 50% | < 50% | – |

Second part, led by results:

| inhibition [1] | IC50 [2] | inhibition [3] | EC50 [4] | inhibition [5] | Ki [6] | inhibition [7] | inhibition [8] | inhibition [9] | inhibition [10] | inhibition [11] | inhibition [12] | inhibition [13] | inhibition [14] | Ki [15] | inhibition [16] | inhibition [17] | inhibition [18] | inhibition [19] | inhibition [20] | SMILES | also measured |
| --- | --- | --- | --- | --- | --- | --- | --- | --- | --- | --- | --- | --- | --- | --- | --- | --- | --- | --- | --- | --- | --- |
| 50% | 47 nM | < 50% | 208 nM | < 50% | > 500 nM | < 50% | < 50% | < 50% | < 50% | < 50% | < 50% | 50% | < 50% | 86 nM | < 50% | < 50% | < 50% | < 50% | < 50% | CS(=O)(=O)N1CCN(Cc2nc3c(N4CCOCC4)nc(-c4cccc5[nH]ncc45)cn3c2Br)CC1 | – |
| 50% | – | < 50% | 600 nM | < 50% | > 500 nM | < 50% | < 50% | < 50% | < 50% | < 50% | < 50% | 50% | < 50% | 102 nM | < 50% | < 50% | < 50% | < 50% | < 50% | CNC(=O)c1cn2cc(-c3cccc4[nH]ncc34)nc(N3CCOCC3)c2n1 | – |
| 50% | – | < 50% | – | < 50% | > 500 nM | < 50% | < 50% | < 50% | < 50% | < 50% | < 50% | < 50% | < 50% | – | < 50% | < 50% | < 50% | < 50% | < 50% | CS(=O)(=O)N1CCN(Cc2cn3cc(-c4cccc5[nH]ncc45)nc(N4CCOCC4)c3n2)CC1 | inhibition at 10 µM [21]: < 25%; remaining at 0.5 h, 1 µM [22]: 48%; remaining at 0.5 h, 1 µM [23]: 32%; inhibition at 10 µM [24]: < 25%; inhibition at 10 µM [25]: < 25%; inhibition at 10 µM [26]: < 25%; inhibition at 10 µM [27]: < 25% |
